In the library only some 1.8% were active in any assay of this set; here they are far more common.
M4 antag = CHRM4 antagonism in calcium assay; P08173; CHO-hM4 cells, ACh EC80, Fluo-8 calcium fluorescence; inhibition, % at 3 µM; 360,000 compounds, 0.73% hits;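 active = inhibition above its plate's cutoff, the mean inhibition of sample wells plus 3 SD, cut at about 27% in these data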;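 note: 0% = acetylcholine EC80 with DMSO and 100% = DMSO without agonist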
M5 PAM = CHRM5 positive allosteric modulation; P08912; CHO-K1 hM5, Fluo-8 calcium, ACh EC20 PAM; 0% = ACh EC20, 100% = ACh EC100; activation, % at 3 µM; 360,000 compounds, 0.3% hits; AID 624038;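 active = activation above the run cutoff, the mean activation of all test compounds plus 3 SD, cut at about 18% in these data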
Target sequence (P08912 whole entry, looked up): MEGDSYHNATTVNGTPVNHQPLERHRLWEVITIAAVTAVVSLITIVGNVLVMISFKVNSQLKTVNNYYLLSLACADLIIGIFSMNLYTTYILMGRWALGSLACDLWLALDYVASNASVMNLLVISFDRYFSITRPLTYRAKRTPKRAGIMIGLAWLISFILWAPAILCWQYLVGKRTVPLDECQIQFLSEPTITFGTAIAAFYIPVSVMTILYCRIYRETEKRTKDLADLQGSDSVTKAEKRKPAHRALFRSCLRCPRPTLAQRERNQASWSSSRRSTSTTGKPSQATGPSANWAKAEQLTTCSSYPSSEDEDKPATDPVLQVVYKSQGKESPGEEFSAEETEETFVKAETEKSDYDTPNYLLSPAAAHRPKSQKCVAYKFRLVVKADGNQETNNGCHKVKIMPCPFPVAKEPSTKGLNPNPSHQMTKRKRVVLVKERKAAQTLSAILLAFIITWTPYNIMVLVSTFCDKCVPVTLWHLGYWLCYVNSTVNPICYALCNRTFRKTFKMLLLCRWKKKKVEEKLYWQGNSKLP
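Assay system – human M5 receptor in CHO-K1 cells · Read-out – % activation, ACh-normalized · Technique – Fluo-8 calcium fluorescence · Dosing – single-point, 3 µM nominal · Incubation – Fluo-8 loading 80 min at 37 °C plus 30 min room temperature · Repeats – singlicate, one well per test compound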
CHRM4 agonist = agonists of human muscarinic M4 receptor (CHRM4) | CHO-K1 hM4/Gqi5, Fluo-8 calcium fluorescence; vehicle 0%, full acetylcholine response 100% | activation, % at 3 µM | 360,000 compounds, 0.14% hits;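 active = activation above the run mean over all test wells plus 3 SD, cut at about 32% in these data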;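 note: peak over basal fluorescence ratio per well then scaled between controls; 0% = DMSO wells and 100% = acetylcholine at EC100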
M5 antag = CHRM5 antagonism in calcium assay | AID 624040 | inhibition, % at 3 µM | P08912 | 360,000 compounds, 0.59% hits | CHO-hM5 cells, Fluo-8 calcium fluorescence, ACh EC80;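 active = inhibition above a per-plate cutoff, the mean of that plate's test compounds plus 3 SD, cut at about 27% in these data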;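 note: 0% = acetylcholine EC80 with DMSO and 100% = DMSO without agonist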
M5 ag = CHRM5 agonism in calcium assay; CHO-K1 hM5 cells, Fluo-8 calcium fluorescence; 0% DMSO wells, 100% maximal acetylcholine response; activation, % at 3 µM; 360,000 compounds, 0.19% hits; AID 624037;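 active = activation above the run's mean over test compounds plus 3 SD, cut at about 23% in these data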;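 note: signal is peak over basal fluorescence ratio across the kinetic read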
CHRM4 PAM = positive allosteric modulators of human muscarinic M4 receptor; CHO-K1 hM4/Gqi5, Fluo-8 calcium fluorescence, ACh EC20; 0% = ACh EC20, 100% = maximal ACh; activation, % at 3 µM; 360,000 compounds, 0.4% hits; AID 624126;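 active = activation above its plate's cutoff, the mean activation of sample wells plus 3 SD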
An asterisk follows results filed as active.

SMILES	M4 antag	M5 PAM	CHRM4 agonist	M5 antag	M5 ag	CHRM4 PAM
Cc1cccc(-c2ccc3c(c2)C2CC3CCN2C)c1 (configuration not stated)	8	-7	5	14	-2	-5
CCCc1ccc2oc(C(=O)N3CCN(C4CCS(=O)(=O)C4)CC3)c(C)c2c1 (configuration not stated)	-10	-1	3	5	-3	-3
COc1cccc(CC(=O)OCC(=O)NC(Cc2ccccc2)C(C)=O)c1 (configuration not stated)	0	2	0	-2	0	8
Cc1cccc(OCC(=O)Oc2ccc(Cl)cc2)c1	-3	4	3	2	0	9
CCO[C@H]1OC(C(=O)N2CCOCC2)=C[C@@H](c2ccc(Br)cc2)[C@@H]1CCCO	-4	-2	2	11	3	13
CN1CCN(C(=S)c2cn(CCOc3ccccc3)c3ccccc23)CC1	-4	12	1	10	-2	1
O=C(NCc1cccnc1)c1cccc2c1C(=O)N(Cc1cccnc1)C2	0	19*	1	-4	-6	7
CC(C)N1CCC1(C)C(=O)Nc1nc2ccccc2[nH]1 (configuration not stated)	-10	5	0	9	1	7
CCn1c(=O)c(=O)[nH]c2cc(C(=O)NC3CC3)ccc21	4	-1	2	3	2	20
CCc1nc2ccc(C(=O)NCCCn3ccnc3)cn2c1N(C)CCCc1ccccc1	27*	-15	5	10	-3	-10
CCOC(=O)CSc1nc(C)c(CC)c(C)c1C(N)=O	3	1	0	3	2	2
Cc1nn(CC(C)C)c(Cl)c1C(=O)N(c1ccc(Cl)cc1F)S(C)(=O)=O	0	2	-1	6	-5	2
OCCC1CN(Cc2ccc3cc(Cl)ccc3n2)CCN1Cc1ccsc1 (configuration not stated)	-7	-3	3	9	-7	3
c1ccc(-c2noc(C3CCC3)n2)nc1	-7	18*	1	-10	5	1
C[C@H](NC(=O)[C@@H]1CCCN1C(=O)[C@@H]1CCCN1C(=O)c1cccc(Cl)c1)c1ccccc1	2	-9	0	7	4	4
CN1CCN(C(CNS(=O)(=O)c2ccc(Br)cc2)c2ccc3c(c2)OCO3)CC1 (configuration not stated)	-5	-34	6	27*	-10	0
Cc1ccc(Nc2nc3ccccc3nc2Nc2c(C)n(C)n(-c3ccccc3)c2=O)cc1	-5	23*	1	-11	3	12
CC1CCCCN1C/C=C/c1ccccc1[N+](=O)[O-] (configuration not stated)	34*	-21	2	11	-12	-27
CCCCN1C2=C(C(=O)CC(C)(C)C2)C(c2ccccc2)C2=C1c1ccccc1C2=O (configuration not stated)	-14	-3	2	1	-3	7
Cc1ccn2c(=O)c(NC(=O)c3ccc(Br)o3)c(C)nc2c1	7	-7	1	2	0	23*
COc1ccccc1NC(=S)NC(=O)Cc1ccc(Cl)cc1	1	-7	4	9	5	-4
O=S(=O)(CCN1CCN(C(c2ccccc2)c2ccccc2)CC1)C(F)(F)F	48*	-22	1	45*	-6	-15
Cc1ccc2occ(/C=N/NC(=O)c3ccncc3)c(=O)c2c1	3	0	2	10	-2	20*
O=C(NC1CCCCC1)C(c1ccc(F)cc1)N(C(=O)c1csnn1)C1CC1 (configuration not stated)	-11	5	0	-4	0	19*
CN1C(=S)SC(C)(C)C1(C)NO (configuration not stated)	-2	26*	1	-12	-1	7
SMILES	M4 antag	M5 PAM	CHRM4 agonist	M5 antag	M5 ag	CHRM4 PAM
Cc1ccc(NC(=S)NNC(=O)c2cccc([N+](=O)[O-])c2)cc1Cl	-13	-26	13	28*	5	-19
CCCCCc1c(-c2ccc(OC)cc2)ncn1CCc1ccccc1OC	34*	-22	10	17	2	-12
O=C1NC2(CCOc3ccccc32)C(=O)N1CC(=O)N(Cc1ccccc1)C1CCS(=O)(=O)C1 (configuration not stated)	-4	22*	1	-23	0	4
Cc1cccc[n+]1CC(=O)N1c2ccccc2Sc2ccccc21	96*	-20	0	99*	-11	-24
COc1ccc(NC(=O)c2cc([N+](=O)[O-])ccc2N2CCCC2)cc1S(N)(=O)=O	-4	0	0	9	-2	3
CC(=O)c1cccc(NC(=O)NCCc2ccc(Cl)cc2)c1	0	-2	9	12	1	16*
CCN(CC)S(=O)(=O)c1ccc(N2CCOCC2)c(NC(=O)c2ccc3ccccc3c2)c1	-4	1	1	4	1	13
CC#CC[N+](C)(C)CCCCCCCC	12	-2	0	1	-15	-6
Cc1ccccc1NC(=S)NNC(=O)c1csc2c1CCC(C)C2 (configuration not stated)	-14	-1	2	-6	2	4
CCCNC(=O)C12CCC(C)(c3nc4cc(C)c(C)cc4nc31)C2(C)C (configuration not stated)	-26	25*	-1	-3	13	23*
O=C(c1cccc(Cl)c1)N1CCCC(C(=O)N2CCCCCC2)C1 (configuration not stated)	10	-5	0	6	-6	-10
CCOC(=O)CNC(=S)N(CCCN1CCN(C)CC1)Cc1cccs1	-9	4	1	-8	-4	-5
CC(O)(C(=O)c1ccccc1)c1ccccc1 (configuration not stated)	6	-4	0	9	-4	22
COc1ccc(-n2nnnc2C(c2ccccc2)N2CCN(C/C=C/c3ccccc3)CC2)cc1 (configuration not stated)	32*	-22	3	72*	-8	-16
COc1ccc(-c2cc(C(=O)N3CCN(c4ccccc4F)CC3)c3ccccc3n2)c(OC)c1	20	-10	18	36*	-3	-3
N#CC1=C(N)OC2=C(C(=O)CC(c3ccccc3)C2)C1c1ccc2c(c1)OCO2 (configuration not stated)	38*	-18	0	16	-8	-15
COc1cc(/C=C2\SC(=S)N(CCC(=O)Nc3cccc(O)c3)C2=O)cc(OC)c1OC	13	-18	18	27*	-1	-11
O=C(OCCN1CCCCC1)c1ccccc1Br	6	-11	11	21	-4	-16

Screening results from PubChem.
